Reference: ChEMBL document CHEMBL1125574, “Structure and DNA binding activity of analogues of 1,5-bis(4-amidinophenoxy)pentane (pentamidine)” (J Med Chem, 1992)

Key:
Nucleic Acid [1] = test: Denaturation temperature change on binding to AT to poly (dA)-poly(dT); format: functional
Procedure, shortened: (§1)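 Synthetic homopolymer, poly(dA)·poly(dT) or poly(dG-dC)·poly(dG-dC), at an initial absorbance of 0.15 A259. Samples were heated at 18 °C/h while absorbance at 259 nm was logged every 0.2 °C. Tm was taken as the curve midpoint between graphically chosen start and end temperatures. ΔTm is relative to the free polymer's Tm in the same run, averaged over at least two determinations with standard errors.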

Nucleic Acid [2] = test: Denaturation temperature change on binding on GC to poly(dGC)-poly(dGC); format: functional; procedure, shortened: as §1
Calf thymus DNA = test: Denaturation temperature change on binding to calf thymus DNA; format: functional
Procedure, shortened: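 Calf thymus DNA at an initial absorbance of 0.3 A259 was heated at 18 °C/h, recording absorbance at 259 nm at 0.2 °C intervals. The melting midpoint was set from graphically selected start and end temperatures. ΔTm was taken against the DNA-alone Tm from the same experiment, as the mean of at least two determinations with standard errors.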

Nucleic Acid [3] = test: DNA binding activity as denaturation temperatures on AT to poly (dA)-poly(dT) normalized to ethidium bromide; format: functional
Nucleic Acid [4] = test: DNA binding property estimated by measuring denaturation temperature on GC to poly (dGC)-poly(dGC), normalized to ethidium bromide

Row | Compound | ΔTm (Nucleic Acid [1]) | ΔTm (Nucleic Acid [2]) | ΔTm (Calf thymus DNA) | ΔTm (Nucleic Acid [3]) | ΔTm (Nucleic Acid [4])
1 | N=C(N)c1ccc(OCCOc2ccc(C(=N)N)cc2N)c(N)c1 | 16.4 | 3 | 8.8 | 1.7 | 0.6
2 | N=C(N)c1ccc(OCCCOc2ccc(C(=N)N)cc2)cc1 | 32 | 4.5 | 14.7 | 3.2 | 0.8
3 | N=C(N)c1ccc(OCCCCOc2ccc(C(=N)N)cc2[N+](=O)[O-])c([N+](=O)[O-])c1 | 14.7 | 3.5 | 9.6 | 1.5 | 0.7
4 | N=C(N)c1cccc(OCCCCCOc2cccc(C(=N)N)c2)c1 | 7.6 | 2.2 | 7.6 | 0.8 | 0.4
5 | N=C(N)c1ccc(NCCCCCNc2ccc(C(=N)N)cc2)cc1 | 20.7 | 4.4 | 11.3 | 2.1 | 0.8
6 | N=C(N)c1ccc(OCCCCCOc2ccc(C(=N)N)cc2Cl)c(Cl)c1 | 24.3 | 4.6 | 10.5 | 2.5 | 0.9
7 | N=C(N)c1ccc(NCCCCCCNc2ccc(C(=N)N)cc2N)c(N)c1 | 15 | 3.6 | 8.3 | 1.5 | 0.7
8 | COc1cc(C(=N)N)ccc1OCCCCCOc1ccc(C(=N)N)cc1OC | 27.2 | 2.7 | 12 | 2.7 | 0.5
9 | N=C(N)c1cccc(OCCCCCCOc2cccc(C(=N)N)c2)c1 | 8.1 | 2.5 | 7.3 | 0.8 | 0.5
10 | N=C(N)c1ccc(NCCNc2ccc(C(=N)N)cc2N)c(N)c1 | 16.8 | 3 | 9.8 | 1.7 | 0.6
11 | N=C(N)c1ccc(NCCCCCCNc2ccc(C(=N)N)cc2)cc1 | 12.9 | 2.9 | 9.1 | 1.3 | 0.5
12 | N=C(N)c1ccc(OCCOc2ccc(C(=N)N)cc2[N+](=O)[O-])c([N+](=O)[O-])c1 | 10.3 | 1.9 | 5.6 | 1 | 0.4
13 | N=C(N)c1cccc(OCCCCOc2cccc(C(=N)N)c2)c1 | 15.2 | 2.6 | 8.1 | 1.5 | 0.5
14 | N=C(N)c1ccc(NCCCCCNc2ccc(C(=N)N)cc2N)c(N)c1 | 20.9 | 3.3 | 11 | 2.1 | 0.6
15 | N=C(N)c1ccc(OCCOc2ccc(C(=N)N)cc2)cc1 | 7.5 | 1.3 | 5.4 | 0.8 | 0.2
16 | N=C(N)c1ccc(NCCCCNc2ccc(C(=N)N)cc2N)c(N)c1 | 13.2 | 4.6 | 10.5 | 1.3 | 0.9
17 | N=C(N)c1ccc(NCCCCCNc2ccc(C(=N)N)cc2[N+](=O)[O-])c([N+](=O)[O-])c1 | 22.1 | 6.2 | 12.7 | 2.2 | 1.2
18 | N=C(N)c1ccc(NCCCNc2ccc(C(=N)N)cc2[N+](=O)[O-])c([N+](=O)[O-])c1 | 26.6 | 5 | 12.4 | 2.7 | 0.9
19 | N=C(N)c1ccc(OCCCCCCOc2ccc(C(=N)N)cc2)cc1 | 19 | 2.8 | 9.1 | 1.9 | 0.5

Row | Compound | ΔTm (Nucleic Acid [1]) | ΔTm (Nucleic Acid [2]) | ΔTm (Calf thymus DNA) | ΔTm (Nucleic Acid [3]) | ΔTm (Nucleic Acid [4])
20 | N=C(N)c1ccc(OCCCCCOc2ccc(C(=N)N)cc2[N+](=O)[O-])c([N+](=O)[O-])c1 | 21.6 | 3.2 | 9.7 | 2.2 | 0.6
21 | N=C(N)c1ccc(OCCCCOc2ccc(C(=N)N)cc2Cl)c(Cl)c1 | 20.3 | 4.2 | 8.9 | 2.1 | 0.8
22 | COc1cc(C(=N)N)ccc1OCCCCOc1ccc(C(=N)N)cc1OC | 22.9 | 1.1 | 10.2 | 2.3 | 0.2
23 | N=C(N)c1ccc(OCCCCCCOc2ccc(C(=N)N)cc2N)c(N)c1 | 18.4 | 2.8 | 9.5 | 1.9 | 0.5
24 | N=C(N)c1ccc(OCCCOc2ccc(C(=N)N)cc2N)c(N)c1 | 32.2 | 5.2 | 13.6 | 3.3 | 1
25 | N=C(N)c1ccc(-c2cc3ccc(C(=N)N)cc3[nH]2)cc1 | 42 | 6.9 | 21.5 | 4.2 | 1.3
26 | Cn1cc(NC(=O)c2cc(NC(=O)CNC(=N)N)cn2C)cc1C(=O)NCCC(=N)N | 46.6 | 1.1 | 19 | 4.7 | 0.2
27 | CC[n+]1c(-c2ccccc2)c2cc(N)ccc2c2ccc(N)cc21 | 12.4 | 9.9 | 12.4 | 1 | 1
28 | N=C(N)c1ccc(NCCCNc2ccc(C(=N)N)cc2)cc1 | 25.7 | 3 | 11.6 | 2.6 | 0.6
29 | N=C(N)c1cccc(OCCCOc2cccc(C(=N)N)c2)c1 | 8.5 | 3 | 7.6 | 0.9 | 0.6
30 | Cn1cc(NC(=O)c2cc(NC(=O)c3cc(NC=O)cn3C)cn2C)cc1C(=O)NCCC(=N)N | 30.5 | 1.9 | 11.5 | 3.1 | 0.4
31 | N=C(N)c1ccc(NCCCCNc2ccc(C(=N)N)cc2)cc1 | 18.7 | 2.8 | 10.3 | 1.9 | 0.5
32 | N=C(N)c1ccc(OCCCCOc2ccc(C(=N)N)cc2N)c(N)c1 | 19.4 | 3.7 | 9.6 | 2 | 0.7
33 | N=C(N)c1ccc(OCCCCCOc2ccc(C(=N)N)cc2)cc1 | 22.9 | 3.2 | 10.7 | 2.3 | 0.6
34 | N=C(N)c1ccc(OCCCCCOc2ccc(C(=N)N)cc2N)c(N)c1 | 20.7 | 3.2 | 10.8 | 2.1 | 0.6
35 | N=C(N)c1ccc(OCCCCOc2ccc(C(=N)N)cc2)cc1 | 17.9 | 3.1 | 8.3 | 1.8 | 0.6
36 | N=C(N)c1ccc(NCCCNc2ccc(C(=N)N)cc2N)c(N)c1 | 25.6 | 4.8 | 12.4 | 2.6 | 0.9
37 | COc1cc(C(=N)N)ccc1OCCCOc1ccc(C(=N)N)cc1OC | 38 | 3.4 | 16.3 | 3.8 | 0.6
